From paper PMC5439940 (International Journal of Nanomedicine, 2017)

What was measured:
[1] = system: ASF-LL T-cell leukemic lymphoma; experiment: Antitumor effect in transplanted mouse T-cell leukemic lymphoma; format: in vivo
How it was run: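 A/Sn female mice aged 6 or 12 months, one experiment per age, received 10^6 ASF-LL cells SC on day 0. Groups of n=6 got IV free parent drug (10 mg/kg) or an equivalent liposomal prodrug dose in 0.2 mL PBS/1 mM EDTA, pH 7.0, on days 3, 5, 10 and 12. Controls got vehicle. Daily survival monitoring; euthanasia at >20% weight loss and/or food rejection. Mean ± SD, Student's t-test.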

[2] = Plasma retention of liposomal MTX-DG versus intact MTX in mice; format: in vivo; conditions: IV
How it was run: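 Female F1(CBA × C57BL/6) mice, 20–22 g, 6–8 weeks old, received 10 mg/kg free parent drug or an equivalent liposomal prodrug dose IV by tail vein (0.2 mL). Groups of n=3 were decapitated at set times and serum collected at 600×g for 10 min. Drug was measured by RP-HPLC after HClO4 deproteinisation; prodrug by RP-HPLC with UV detection at 313 nm. Both were calibrated against spiked or extracted control serum.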

A549 or CoLo-357 cells = format: cell-based, human; conditions: for Effect of inhibitor on liposome accumulation/binding: preincubation with inhibitor, then liposomes 100 μM total lipids, 37°C

CN(Cc1cnc2nc(N)nc(N)c2n1)c1ccc(C(=O)N[C@@H](CCC(=O)O)C(=O)O)cc1 [MTX, Methotrexate]
Delay of palpable lymphoma appearance and tumor growth vs controls ([1]; both experiments, 10 mg/kg MTX or equivalent IV on days 3, 5, 10, 12): significant delay in palpable lymphoma appearance
Increase in the mean life span vs control group ([1]; first experiment, mice aged 6 months, 4 IV injections, days 3, 5, 10, 12): 23%
Toxicity / tolerability in old recipient mice ([1]; second experiment, mice aged 12 months, 4 IV injections): pronounced toxicity
t1/2α and t1/2β of MTX relative to MTX-DG (times lower) [2]: approximately 4 times

CN(C)CCCN1c2ccccc2Sc2ccc(Cl)cc21 [chlorpromazine]
Effect of inhibitor on liposome accumulation/binding (A549 or CoLo-357 cells): concentration-dependent decrease in liposome accumulation

COc1cc2c(c(OC)c1OC)-c1ccc(OC)c(=O)cc1[C@@H](NC(C)=O)CC2 [colchicine]
Effect of inhibitor on liposome accumulation/binding (A549 or CoLo-357 cells): elusive effects

C=C1[C@@H](C)[C@H]2[C@H](Cc3ccccc3)NC(=O)[C@]23OC(=O)/C=C/[C@H](O)CCC[C@@H](C)C/C=C/[C@H]3[C@@H]1O [cytochalasin B]
Effect of inhibitor on liposome accumulation/binding (A549 or CoLo-357 cells): elusive effects

COC(=O)Nc1nc2ccc(C(=O)c3cccs3)cc2[nH]1 [nocodazole]
Effect of inhibitor on liposome accumulation/binding (A549 or CoLo-357 cells): elusive effects

Methyl-β-cyclodextrin
Cell death caused by inhibitor (A549 or CoLo-357 cells; in the range of concentrations required for the inhibitory studies): > 50%
